ChEMBL document CHEMBL4433211, “Discovery of the First-in-Class GSK-3β/HDAC Dual Inhibitor as Disease-Modifying Agent To Combat Alzheimer's Disease” (ACS Med Chem Lett, 2019)
Converted amounts (≈) assume the structure as drawn. Values belong to the compound of their own block, whether it stands above or below them. The source made the active and inactive calls. No cut-off for these calls is given here.

Key:
[1] = target: T1, Glycogen synthase kinase-3 beta (Homo sapiens, UniProt P49841); assay: Inhibition of human recombinant GSK3beta using GSM as substrate incubated for 30 mins by luminescence based assay
Target sequence in this assay (P49841 whole entry): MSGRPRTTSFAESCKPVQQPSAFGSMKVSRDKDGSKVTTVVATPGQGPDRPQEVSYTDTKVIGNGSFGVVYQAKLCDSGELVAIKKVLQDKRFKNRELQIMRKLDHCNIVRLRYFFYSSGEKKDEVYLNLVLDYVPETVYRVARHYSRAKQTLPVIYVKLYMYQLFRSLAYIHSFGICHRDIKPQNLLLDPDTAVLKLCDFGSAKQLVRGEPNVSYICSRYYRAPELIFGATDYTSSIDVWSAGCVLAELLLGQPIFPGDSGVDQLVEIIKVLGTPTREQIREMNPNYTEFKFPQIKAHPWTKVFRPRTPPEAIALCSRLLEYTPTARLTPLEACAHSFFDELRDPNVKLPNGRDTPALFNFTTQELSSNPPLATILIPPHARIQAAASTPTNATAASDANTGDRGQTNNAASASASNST

Histone deacetylase 1 = Histone deacetylase 1 (Homo sapiens, UniProt Q13547); assay: Inhibition of human recombinant his tagged HDAC1 expressed in baculovirus infected […] insect cells using tertbutyloxycarbonyl (Boc)-(Ac)-Lys-7-amino-4-methylcoumarin as substrate incubated for 1 hr by fluorescence based assay
[2] = target: T2, Protein deacetylase HDAC6 (Homo sapiens, UniProt Q9UBN7); assay: Inhibition of human recombinant his tagged HDAC6 expressed in baculovirus infected […] insect cells using batcp as substrate incubated for 1 hr by fluorescence based assay
T2 sequence (Q9UBN7 whole entry): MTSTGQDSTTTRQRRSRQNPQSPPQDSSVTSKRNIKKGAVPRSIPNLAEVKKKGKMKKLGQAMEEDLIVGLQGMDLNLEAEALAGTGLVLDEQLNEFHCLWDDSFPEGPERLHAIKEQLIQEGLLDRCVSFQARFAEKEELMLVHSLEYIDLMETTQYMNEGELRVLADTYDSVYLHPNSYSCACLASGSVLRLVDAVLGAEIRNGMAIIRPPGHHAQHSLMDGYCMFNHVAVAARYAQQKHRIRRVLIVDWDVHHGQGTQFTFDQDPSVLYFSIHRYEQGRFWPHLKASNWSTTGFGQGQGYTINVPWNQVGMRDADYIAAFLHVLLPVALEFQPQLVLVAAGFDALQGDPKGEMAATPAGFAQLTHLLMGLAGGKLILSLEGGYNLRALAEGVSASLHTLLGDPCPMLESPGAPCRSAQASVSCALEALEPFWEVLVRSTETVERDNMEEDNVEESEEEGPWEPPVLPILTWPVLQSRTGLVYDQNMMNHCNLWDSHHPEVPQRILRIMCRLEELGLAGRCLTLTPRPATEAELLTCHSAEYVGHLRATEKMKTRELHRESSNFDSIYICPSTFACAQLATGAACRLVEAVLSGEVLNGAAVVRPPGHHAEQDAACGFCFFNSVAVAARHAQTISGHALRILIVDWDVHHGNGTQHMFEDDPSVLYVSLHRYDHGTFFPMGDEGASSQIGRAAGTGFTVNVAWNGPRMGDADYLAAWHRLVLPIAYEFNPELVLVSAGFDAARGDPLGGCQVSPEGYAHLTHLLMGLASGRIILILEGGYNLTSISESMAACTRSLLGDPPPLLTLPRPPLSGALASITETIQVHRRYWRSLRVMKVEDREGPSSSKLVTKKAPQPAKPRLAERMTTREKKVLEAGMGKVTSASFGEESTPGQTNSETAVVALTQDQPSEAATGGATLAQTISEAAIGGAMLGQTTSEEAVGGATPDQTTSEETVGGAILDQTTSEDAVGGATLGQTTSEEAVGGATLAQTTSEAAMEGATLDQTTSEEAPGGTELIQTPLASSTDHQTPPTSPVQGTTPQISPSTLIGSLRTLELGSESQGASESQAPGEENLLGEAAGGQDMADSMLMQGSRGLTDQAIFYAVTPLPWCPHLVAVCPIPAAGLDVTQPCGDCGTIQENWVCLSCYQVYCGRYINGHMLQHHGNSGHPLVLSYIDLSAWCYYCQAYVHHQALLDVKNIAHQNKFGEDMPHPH

[3] = target: T3, Protein deacetylase HDAC6 (Homo sapiens) (UniProt Q9UBN7); assay: Inhibition of HDAC6 in human SH-SY5Y cells assessed as increase in acetylation of alpha-tubulin incubated for 30 hrs by Western blot analysis; type: cell-based
T3 sequence (whole entry): T2 sequence (Q9UBN7 whole entry)
How it was run: (§1)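 Human neuroblastoma SH-SY5Y cells treated 30 h at 0.1, 1.0 and 5.0 μM; cell lysates probed by Western blot for acetylated α-tubulin (HDAC6 cellular marker) and histone H3 acetylated at lysines 9/14 (H3K9K14ac).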

[4] = target: T4, Histone deacetylase (Homo sapiens) (UniProt Q13547+O15379+Q9UBN7+Q92769+Q9UQL6+Q8WUI4+Q9BY41+Q96DB2+P56524+Q9UKV0+Q969S8); assay: Inhibition of HDAC in human SH-SY5Y cells assessed as increase in acetylation of histone 3 at lysines 9/14 at 0.1 to 5 uM incubated for 30 hrs by Western blot analysis; type: cell-based; how it was run: as §1
[5] = target: T1, Glycogen synthase kinase-3 beta; assay: Inhibition of GSK3beta in human SH-SY5Y cells assessed as reduction in copper-induced tau hyperphosphorylation at 10 uM preincubated for 1 hr followed by copper addition and measured after 26 hrs by ELISA; type: cell-based; settings: in the assay text read “16 hrs” for “26 hrs”
How it was run: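 Differentiated SH-SY5Y cells pretreated 1 h with test agent (LiCl 10 mM reference; compounds 10 μM), then copper 400 μM for 16 h; cells scraped, phospho-tau quantified by immunoenzymatic assay at 450 nm; mean ± SEM.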
Target sequence in this assay (P49841 whole entry, looked up): as the sequence (P49841 whole entry) above

SH-SY5Y [6] = assay: Cytotoxicity against human SH-SY5Y cells up to 100 uM incubated for 24 hrs by MTS assay; type: cell-based
How it was run: (§2)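 SH-SY5Y cells exposed to test compound for 24 h at 37 °C; viability read by MTS assay and expressed as % of untreated control.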

SH-SY5Y [7] = assay: Neuroprotective activity against H2O2-induced cell death in human SH-SY5Y cells at 0.1 uM incubated for 24 hrs by MTS assay; type: functional, cell-based
How it was run: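 SH-SY5Y cells challenged 24 h with H2O2 (25 and 50 μM) in presence of compounds (0.1–10 μM), alone or as a two-compound combination; viability by MTS assay as % of control.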

SH-SY5Y [8] = assay: Cytoprotective activity against human SH-SY5Y cells assessed as restoration of H2O2-induced p53 expression level at 10 uM incubated for 24 hrs; type: functional, cell-based
How it was run: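 SH-SY5Y cells exposed to H2O2 (50 μM) with or without test compound (10 μM); p53 protein levels then measured.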

[9] = test system: Cerebellar granule neurone; assay: Neuroprotective activity against 6-OHDA-induced cell death in Wistar rat primary cerebellar granule neurons at 5 uM preincubated for 6 hrs followed by 6-OHDA addition and measured after 24 hrs by MTT assay; type: functional, cell-based
How it was run: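 Primary differentiated cerebellar granule neurons challenged with 6-OHDA with or without test compound; viability assessed; mean ± SE of at least 3 experiments in quadruplicate, one-way ANOVA with Bonferroni post hoc test.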

SH-SY5Y [10] = assay: Induction of neurogenesis in human SH-SY5Y cells assessed as upregulation of GAP43 mRNA at 10 uM incubated for 24 hrs by RT-PCR analysis; type: functional, cell-based
How it was run: (§3)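 SH-SY5Y cells treated 24 h (10 μM, or 1 μM for one parent compound; retinoic acid positive control); GAP43, N-myc and MAP-2 mRNA measured by RT-PCR, expressed as fold of control.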

SH-SY5Y [11] = assay: Induction of neurogenesis in human SH-SY5Y cells assessed as upregulation of N-myc mRNA at 10 uM incubated for 24 hrs by RT-PCR analysis; type: functional, cell-based; how it was run: as §3
SH-SY5Y [12] = assay: Induction of neurogenesis in human SH-SY5Y cells assessed as upregulation of MAP-2 mRNA at 10 uM incubated for 24 hrs by RT-PCR analysis; type: functional, cell-based; how it was run: as §3
SH-SY5Y [13] = assay: Induction of neurogenesis in human SH-SY5Y cells assessed as stimulation of neurite outgrowth at 10 uM incubated for 72 hrs by phase contrast microscopic analysis; type: functional, cell-based
How it was run: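 SH-SY5Y cells treated 72 h at 10 μM, retinoic acid (10 μM) as positive control; neurite-bearing cells scored from images taken at 20× magnification.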

Microglia [14] = assay: Immunomodulatory activity in LPS treated Wistar rat primary microglial cells assessed as decrease in NOS2 expression level at 5 to 50 uM incubated for 24 hrs by western blot analysis; type: functional, cell-based
How it was run: (§4)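 Primary microglial cells treated 24 h with LPS in presence or absence of test compound; NOS2, MRC1 and TREM2 protein assessed by Western blot, normalized to GAPDH.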

Microglia [15] = assay: Immunomodulatory activity in LPS treated Wistar rat primary microglial cells assessed as decrease in MRC1 expression level at 5 to 50 uM incubated for 24 hrs by western blot analysis; type: functional, cell-based; how it was run: as §4
Microglia [16] = assay: Immunomodulatory activity in LPS treated Wistar rat primary microglial cells assessed as effect on TREM2 expression level at 5 to 50 uM incubated for 24 hrs by western blot analysis; type: functional, cell-based; how it was run: as §4
[17] = Toxicity in zebra fish embryo at 25 uM dosed at 5 hpf and measured after 44 to 48 hpf by microscopic based assay; type: organism-based, Danio rerio; settings: zebrafish, in vivo
[18] = Toxicity in zebra fish embryo assessed as lethality at < 100 uM dosed at 5 hpf and measured after 44 to 48 hpf by microscopic based assay; type: organism-based, Danio rerio; settings: zebrafish, in vivo
How it was run: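 Wild-type zebrafish embryos exposed to the compound at concentrations below 100 μM, including 25, 50 and 75 μM. Control embryos were kept in 2% DMSO vehicle. Embryos were scored for lethality, and their morphology, including tail and eye formation, was inspected by imaging.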

[19] = Toxicity in zebra fish embryo assessed as stunted tail at 50 to 75 uM uM dosed at 5 hpf and measured after 44 to 48 hpf by microscopic based assay; type: organism-based, Danio rerio; settings: zebrafish, in vivo
[20] = Toxicity in zebra fish embryo assessed as crooked tail at 50 to 75 uM uM dosed at 5 hpf and measured after 44 to 48 hpf by microscopic based assay; type: organism-based, Danio rerio; settings: zebrafish, in vivo
[21] = Toxicity in zebra fish embryo assessed as malformation of eye at 75 uM uM dosed at 5 hpf and measured after 44 to 48 hpf by microscopic based assay; type: organism-based, Danio rerio; settings: zebrafish, in vivo
[22] = Toxicity in zebra fish embryo assessed as development perturbation at 75 uM dosed at 5 hpf and measured after 44 to 48 hpf by microscopic based assay; type: organism-based, Danio rerio; settings: zebrafish, in vivo
[23] = Aqueous solubility of the compound in PBS incubated for 24 hrs under continuous stirring condition by UV spectrometric assay; type: physicochemical
[24] = target: T4, Histone deacetylase (Homo sapiens); assay: Inhibition of HDAC in human SH-SY5Y cells assessed as increase in acetylation of histone 3 at lysines 9/14 at 5 uM incubated for 30 hrs by Western blot analysis; type: cell-based; how it was run: as §1
[25] = target: T1, Glycogen synthase kinase-3 beta; assay: Inhibition of human recombinant GSK3beta up to 50 uM using GSM as substrate incubated for 30 mins by luminescence based assay
Target sequence in this assay (P49841 whole entry, looked up): as the sequence (P49841 whole entry) above

SH-SY5Y [26] = assay: Cytotoxicity against human SH-SY5Y cells at 10 uM incubated for 24 hrs by MTS assay; type: cell-based; how it was run: as §2
SH-SY5Y [27] = assay: Induction of neurogenesis in human SH-SY5Y cells assessed as upregulation of GAP43 mRNA at 1 uM incubated for 24 hrs by RT-PCR analysis; type: functional, cell-based; how it was run: as §3
SH-SY5Y [28] = assay: Induction of neurogenesis in human SH-SY5Y cells assessed as upregulation of MAP-2 mRNA at 1 uM incubated for 24 hrs by RT-PCR analysis; type: functional, cell-based; how it was run: as §3
SH-SY5Y [29] = assay: Induction of neurogenesis in human SH-SY5Y cells assessed as upregulation of N-myc mRNA at 1 uM incubated for 24 hrs by RT-PCR analysis; type: functional, cell-based; how it was run: as §3

Sequence of Histone deacetylase 1 (Q13547 whole entry): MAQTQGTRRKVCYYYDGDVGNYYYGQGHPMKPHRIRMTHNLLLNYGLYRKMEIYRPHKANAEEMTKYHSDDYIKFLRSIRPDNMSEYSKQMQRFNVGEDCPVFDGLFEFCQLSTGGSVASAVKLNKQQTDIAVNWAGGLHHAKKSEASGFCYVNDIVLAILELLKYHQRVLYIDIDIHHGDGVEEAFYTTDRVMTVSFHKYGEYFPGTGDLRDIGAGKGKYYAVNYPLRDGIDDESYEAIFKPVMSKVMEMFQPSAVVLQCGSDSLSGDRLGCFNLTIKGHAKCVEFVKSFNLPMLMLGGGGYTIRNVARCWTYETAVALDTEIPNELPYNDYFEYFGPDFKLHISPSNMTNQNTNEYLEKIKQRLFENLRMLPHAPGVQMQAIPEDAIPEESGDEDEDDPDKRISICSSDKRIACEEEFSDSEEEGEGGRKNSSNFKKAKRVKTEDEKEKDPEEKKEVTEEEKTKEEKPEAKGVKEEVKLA

- IC50 [1]: 4.11 µM
- IC50 (Histone deacetylase 1): 5.02 µM
- IC50 [2]: 14.7 µM
SMILES: O=C(CCCCNC(=S)Nc1ccc2c(c1)C(=O)NC2=O)NO

SMILES: O=C(CCCCCNC(=S)Nc1ccc2c(c1)C(=O)NC2=O)NO
- IC50 [1]: 2.69 µM
- IC50 (Histone deacetylase 1): 12.8 µM
- IC50 [2]: 3.19 µM
- inhibition [3]: Dose-dependent effect
- inhibition [4]: inactive
- inhibition [5]: Active
- Activity (SH-SY5Y [6]): Non-Toxic
- Activity (SH-SY5Y [7]): Active
- Activity (SH-SY5Y [8]): Active
- Activity [9]: Active
- Activity (SH-SY5Y [10]): Active
- Activity (SH-SY5Y [11]): Active
- Activity (SH-SY5Y [12]): Active
- Activity (SH-SY5Y [13]): Active
- Activity (Microglia [14]): Active
- Activity (Microglia [15]): Active
- Activity (Microglia [16]): inactive
- Activity [17]: Non-Toxic
- Activity [18]: Non-Toxic
- Activity [19]: Toxic
- Activity [20]: Toxic
- Activity [21]: Toxic
- Activity [22]: Toxic
- solubility at 24 h [23]: 153 µM (≈ 53.8 µg/mL)
- inhibition [24]: inactive

- inhibition [25]: inactive
- inhibition [5]: Active
SMILES: O=C(CCCCCCC(=O)Nc1ccccc1)NO [VORINOSTAT]
- Activity (SH-SY5Y [26]): Toxic
- Activity (SH-SY5Y [27]): Active
- Activity (SH-SY5Y [28]): Active
- Activity (SH-SY5Y [29]): Active
- Activity (Microglia [14]): Active
- Activity (Microglia [15]): Active
- Activity (Microglia [16]): inactive

- IC50 [1]: 9.85 µM
- IC50 (Histone deacetylase 1): 2.24 µM
- IC50 [2]: 12.6 µM
SMILES: O=C(CCCNC(=S)Nc1ccc2c(c1)C(=O)NC2=O)NO
